Measured values: ChEMBL document CHEMBL2176965, “Synthesis and biological investigations of nitric oxide releasing nateglinide and meglitinide type II antidiabetic prodrugs: in-vivo antihyperglycemic activities and blood pressure lowering studies” (J Med Chem, 2012)
One block for each compound: values may come before it. Calls of active or inactive are those of the source. No cut-off for these calls is given here.

Tests used:
[1] = tested on: Mus musculus; experiment: Effect on heart rate in C57BL/6 mouse at 63.01 umol/kg, po after 3 hrs (reference value: 448 bpm); format: ADME, organism-based; conditions: in vivo
[2] = Induction of NO release in PBS buffer at pH 7.4 incubated for 6 hrs; format: physicochemical; design: concentration or dose not given beside the values; conditions: pH 7.4, 6 h
Method in brief: (§1)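 Compound (2.4 mL of 5.0 × 10−2 mM) incubated at 37 °C in phosphate buffer pH 7.4 for 1, 4, 6 or 24 h. Released NO quantified indirectly as nitrite by Griess reaction and expressed as % NO released.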

[3] = tested on: Rattus norvegicus; experiment: Induction of hyperglycemia in streptozotocin-induced diabetic Sprague-Dawley rat assessed as increase in blood glucose level at 63.01 umol/kg, po after 24 hrs relative to control; format: organism-based; conditions: in vivo
Method in brief: (§2)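 Male Sprague−Dawley rats (300−350 g) made diabetic with streptozotocin 65 mg/kg ip in citrate buffer pH 4.5, nonfasting. Animals with blood glucose 20−30 mmol/L at 48 h were selected, n = 4 per group. Oral dose 63.01 μmol/kg in water with 1% methyl cellulose; vehicle controls. Tail-vein glucose read by glucometer at 1, 3, 6, 24 h; change expressed as % of the 0 h level.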

[4] = Induction of NO release in PBS buffer at pH 7.4 incubated for 24 hrs; format: physicochemical; design: concentration or dose not given beside the values; conditions: pH 7.4, 24 h; method in brief: as §1
[5] = tested on: Rattus norvegicus; experiment: Antihyperglycemic activity in streptozotocin-induced diabetic Sprague-Dawley rat assessed as reduction in blood glucose level at 63.01 umol/kg, po after 24 hrs relative to control; format: functional, organism-based; method in brief: as §2
[6] = tested on: Mus musculus; experiment: Antihypertensive activity in C57BL/6 mouse assessed as reduction in mean blood pressure at 63.01 umol/kg, po after 1 to 3 hrs; format: functional, organism-based
[7] = tested on: Mus musculus; experiment: Effect on heart rate in C57BL/6 mouse at 63.01 umol/kg, po after 6 hrs (reference value: 439 bpm); format: ADME, organism-based; conditions: in vivo
[8] = Induction of NO release in PBS buffer in presence of rat serum at pH 7.4 incubated for 1 hr; design: concentration or dose not given beside the values; conditions: pH 7.4, 1 h
Method in brief: (§3)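 Compound (2.4 mL of 5.0 × 10−2 mM) incubated at 37 °C in PBS pH 7.4 with 90 μL rat serum, a source of nonspecific esterases, for 1, 3, 6 or 24 h. NO measured as nitrite by Griess reaction and expressed as % released.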

[9] = Induction of NO release in PBS buffer at pH 7.4 incubated for 1 hr; format: physicochemical; design: concentration or dose not given beside the values; conditions: pH 7.4, 1 h; method in brief: as §1
[10] = Induction of NO release in PBS buffer at pH 7.4 incubated for 4 hrs; format: physicochemical; design: concentration or dose not given beside the values; conditions: pH 7.4, 4 h; method in brief: as §1
[11] = Induction of NO release in PBS buffer in presence of rat serum at pH 7.4 incubated for 24 hrs; design: concentration or dose not given beside the values; conditions: pH 7.4, 24 h; method in brief: as §3
[12] = tested on: Mus musculus; experiment: Effect on heart rate in C57BL/6 mouse at 63.01 umol/kg, po after 1 hr (reference value: 449 bpm); format: ADME, organism-based; conditions: in vivo
[13] = tested on: Rattus norvegicus; experiment: Antihyperglycemic activity in streptozotocin-induced diabetic Sprague-Dawley rat assessed as reduction in blood glucose level at 63.01 umol/kg, po after 6 hrs relative to control; format: functional; method in brief: as §2
[14] = tested on: Mus musculus; experiment: Antihypertensive activity in C57BL/6 mouse assessed as reduction in systolic blood pressure at 63.01 umol/kg, po after 1 hr (reference value: 126.5 mmHg); format: functional, Artery
[15] = Induction of NO release in PBS buffer in presence of rat serum at pH 7.4 incubated for 6 hrs; design: concentration or dose not given beside the values; conditions: pH 7.4, 6 h; method in brief: as §3
[16] = tested on: Mus musculus; experiment: Antihypertensive activity in C57BL/6 mouse assessed as reduction in diastolic blood pressure at 63.01 umol/kg, po after 1 to 3 hrs; format: functional, organism-based; conditions: Artery
[17] = tested on: Rattus norvegicus; experiment: Antihyperglycemic activity in streptozotocin-induced diabetic Sprague-Dawley rat assessed as reduction in blood glucose level at 63.01 umol/kg, po after 3 hrs relative to control; format: functional; design: scale not given: the % may be the effect or the level left; method in brief: as §2
[18] = tested on: Mus musculus; experiment: Antihypertensive activity in C57BL/6 mouse assessed as reduction in systolic blood pressure at 63.01 umol/kg, po after 6 hrs (reference value: 126.2 mmHg); format: functional, Artery
[19] = tested on: Rattus norvegicus; experiment: Induction of hyperglycemia in streptozotocin-induced diabetic Sprague-Dawley rat assessed as increase in blood glucose level at 63.01 umol/kg, po after 24 hrs relative to control; conditions: in vivo
[20] = tested on: Rattus norvegicus; experiment: Antihyperglycemic activity in streptozotocin-induced diabetic Sprague-Dawley rat assessed as reduction in blood glucose level at 63.01 umol/kg, po after 1 hr relative to control; format: functional; design: scale not given: the % may be the effect or the level left; method in brief: as §2
[21] = Induction of NO release in PBS buffer in presence of rat serum at pH 7.4 incubated for 3 hrs; design: concentration or dose not given beside the values; conditions: pH 7.4, 3 h
[22] = organism: Rattus norvegicus; experiment: Activation of soluble guanylyl cyclase in rat superior mesenteric arteries assessed as reversal of phenylephrine-induced tone in presence of ODQ at 1 uM by wire myography
Method in brief: (§4)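 Denudation confirmed by no relaxation to acetylcholine (10 μM). Tone raised to 75% of maximal with phenylephrine (1−3 μM). Compounds added at 1 μM, without or with ODQ (10 μM), a soluble guanylyl cyclase inhibitor.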

[23] = organism: Rattus norvegicus; experiment: Activation of soluble guanylyl cyclase in rat superior mesenteric arteries assessed as reversal of phenylephrine-induced tone at 1 uM by wire myography; method in brief: as §4
[24] = tested on: Mus musculus; experiment: Antihypertensive activity in C57BL/6 mouse assessed as reduction in systolic blood pressure at 63.01 umol/kg, po after 3 hrs (reference value: 118.3 mmHg); format: functional, Artery
[25] = tested on: Mus musculus; experiment: Antihypertensive activity in C57BL/6 mouse assessed as reduction in diastolic blood pressure at 63.01 umol/kg, po after 3 hrs; format: functional, organism-based; conditions: Artery

Activity [2]: 58.8%
Activity [4]: 61.3%
Activity [22]: inactive
Activity [8]: 44.9%
Activity [9]: 4.4%
Activity [10]: 5.1%
Activity [11]: 72.2%
Activity [15]: 57.2%
Activity [23]: Active
Activity [21]: 50.2%
SMILES: CCN(CC)/[N+]([O-])=N\OCOC(=O)[C@@H](Cc1ccccc1)NC(=O)[C@H]1CC[C@H](C(C)C)CC1
Activity [1]: 458 bpm
Activity [3]: Non-toxic
Activity [6]: Active
Activity [7]: 435 bpm
Activity [12]: 454 bpm
Activity [13]: 34.1%
Activity [14]: 113 mmHg
Activity [24]: 98.1 mmHg
Activity [16]: Active
Activity [17]: 23.5%
Activity [18]: 134.4 mmHg
Activity [19]: Non-toxic
Activity [20]: 21.1%

Activity [2]: 52.7%
Activity [3]: 48.7%
Activity [4]: 59.9%
Activity [8]: 40.2%
Activity [9]: 6.7%
Activity [10]: 6.8%
Activity [11]: 65.3%
Activity [15]: 50.1%
Activity [21]: 47.2%
SMILES: CC(C)[C@H]1CC[C@H](C(=O)N[C@H](Cc2ccccc2)C(=O)OCO/N=[N+](/[O-])N2CCCC2)CC1
Activity [1]: 458 bpm
Activity [25]: inactive
Activity [6]: Active
Activity [7]: 435 bpm
Activity [12]: 454 bpm
Activity [13]: inactive
Activity [14]: 108.4 mmHg
Activity [24]: 106.2 mmHg
Activity [17]: 22.6%
Activity [18]: 134.3 mmHg
Activity [20]: 8.1%

Second part, the compound before the results:

SMILES: CCN(CC)/[N+]([O-])=N/OCOC(=O)c1ccc(CCNC(=O)c2cc(Cl)ccc2OC)cc1
Activity [1]: 458 bpm
Activity [2]: 6.1%
Activity [3]: Non-toxic
Activity [4]: 6.5%
Activity [5]: inactive
Activity [6]: Active
Activity [7]: 435 bpm
Activity [8]: 54.5%
Activity [9]: 4.2%
Activity [10]: 6%
Activity [11]: 63.6%
Activity [12]: 454 bpm
Activity [13]: Active
Activity [14]: 96.8 mmHg
Activity [15]: 61.5%
Activity [16]: Active
Activity [17]: 12.5%
Activity [18]: 103.4 mmHg
Activity [19]: Non-toxic
Activity [20]: 20%
Activity [21]: 55.9%

SMILES: COc1ccc(Cl)cc1C(=O)NCCc1ccc(C(=O)O)cc1 [MEGLITINIDE]
Activity [5]: inactive
Activity [13]: Active
Activity [17]: 8.8%
Activity [20]: 30.5%

SMILES: CC(C)[C@H]1CC[C@H](C(=O)N[C@H](Cc2ccccc2)C(=O)OCCO[N+](=O)[O-])CC1
Activity [1]: 458 bpm
Activity [2]: 7.7%
Activity [3]: Non-toxic
Activity [4]: 9.2%
Activity [22]: inactive
Activity [7]: 435 bpm
Activity [8]: 1.3%
Activity [9]: 6.7%
Activity [10]: 7.5%
Activity [11]: 6.3%
Activity [12]: 454 bpm
Activity [13]: 20.5%
Activity [14]: 129.9 mmHg
Activity [15]: 3.9%
Activity [17]: 13.4%
Activity [18]: 103.4 mmHg
Activity [23]: Active
Activity [19]: Non-toxic
Activity [20]: 8.2%
Activity [21]: 1.9%

SMILES: COc1ccc(Cl)cc1C(=O)NCCc1ccc(C(=O)OCO/N=[N+](\[O-])N2CCCC2)cc1
Activity [1]: 458 bpm
Activity [2]: 7.2%
Activity [3]: Non-toxic
Activity [4]: 8.9%
Activity [5]: inactive
Activity [6]: Active
Activity [7]: 435 bpm
Activity [8]: 37.6%
Activity [9]: 5.1%
Activity [10]: 5.7%
Activity [11]: 60.5%
Activity [12]: 454 bpm
Activity [14]: 90.3 mmHg
Activity [15]: 59.2%
Activity [16]: Active
Activity [17]: 12.5%
Activity [18]: 103.4 mmHg
Activity [19]: Non-toxic
Activity [20]: 20%
Activity [21]: 51.7%

SMILES: COc1ccc(Cl)cc1C(=O)NCCc1ccc(C(=O)OCCO[N+](=O)[O-])cc1
Activity [1]: 458 bpm
Activity [2]: 7.7%
Activity [3]: Non-toxic
Activity [4]: 9.4%
Activity [5]: inactive
Activity [6]: Active
Activity [7]: 435 bpm
Activity [8]: 2.1%
Activity [9]: 4.1%
Activity [10]: 7.2%
Activity [11]: 3.8%
Activity [12]: 454 bpm
Activity [13]: Active
Activity [14]: 105.8 mmHg
Activity [15]: 2.6%
Activity [16]: Active
Activity [17]: 12.5%
Activity [18]: 103.4 mmHg
Activity [19]: Non-toxic
Activity [20]: 20%
Activity [21]: 2.3%

SMILES: CC(C)[C@H]1CC[C@H](C(=O)N[C@H](Cc2ccccc2)C(=O)O)CC1 [NATEGLINIDE]
Activity [13]: 30.6%
Activity [17]: 26.4%
Activity [20]: 13.8%
